Data on eight molecules can be found in ChEMBL document CHEMBL3856286, “Halogenated naphthochalcones and structurally related naphthopyrazolines with antitumor activity” (Bioorg Med Chem Lett, 2016).

A short description of data set [1]: (§1) Growth inhibition of human HT-29 cells after 72 hrs by MTT assay. It is filed as functional, cell-based. To be noted: HT-29, 72 h. Background: Formazan colour is commonly taken as a measure of viable cells.
Data set [2] concerns HT-29. The description is as §1. Type of data set: functional, cell-based.
Data set [3] in a line: (§2) Growth inhibition of human HCT116 cells after 72 hrs by MTT assay. Type of data set: functional, cell-based. To be noted: HCT-116, 72 h.
Data set [4] deals with HCT-116. The description is as §2. It is filed as functional, cell-based.
The nature of data set [5]: (§3) Growth inhibition of human 518A2 cells after 72 hrs by MTT assay. Type of data set: functional, cell-based. To be noted: 518A2, 72 h.
The test system of data set [6] is 518A2. Described as §3. It is filed as functional, cell-based.
Data set [7] is described as follows: (§4) Growth inhibition of human MCF7/Topo cells after 72 hrs by MTT assay. It is filed as functional, cell-based.
The test system of data set [8] is MCF7/Topo. The data set is described as §4. It is filed as functional, cell-based.
Data set [9] can be described thus: (§5) Growth inhibition of human PANC1 cells after 72 hrs by MTT assay. To be noted: PANC-1, 72 h. It is filed as functional, cell-based.
Data set [10] deals with PANC-1. Described as §5. It is filed as functional, cell-based.
A short description of data set [11]: (§6) Growth inhibition of human KB-V1/Vbl cells after 72 hrs by MTT assay. Type of data set: functional.
Data set [12] has as its system KB-V1/Vbl. The description is as §6. Type of data set: functional.
Data set [13] is described as follows: Cell cycle arrest in human HT-29 cells assessed as accumulation in G2/M phase at 15 uM after 24 hrs by propidium iodide staining based flow cytometry. Type of data set: functional. The method, boiled down:
(§7)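 HT-29 colon carcinoma cells treated 24 h with 15 µM compound or DMSO (control); propidium iodide staining, flow cytometry for cell-cycle phase distribution and sub-G1 fraction. Means ± SD of three independent experiments.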

Data set [14] in a line: Cell cycle arrest in human HT-29 cells assessed as decrease in G1 phase at 15 uM after 24 hrs by propidium iodide staining based flow cytometry. Type of data set: functional. The method, boiled down: as §7
Background: Flow cytometry measures light scatter and fluorescence of single cells or particles in a stream.

In data set [15] the target is T1, Broad substrate specificity ATP-binding cassette transporter ABCG2 (Homo sapiens, UniProt Q9UNQ0).
T1 sequence (Q9UNQ0 whole entry): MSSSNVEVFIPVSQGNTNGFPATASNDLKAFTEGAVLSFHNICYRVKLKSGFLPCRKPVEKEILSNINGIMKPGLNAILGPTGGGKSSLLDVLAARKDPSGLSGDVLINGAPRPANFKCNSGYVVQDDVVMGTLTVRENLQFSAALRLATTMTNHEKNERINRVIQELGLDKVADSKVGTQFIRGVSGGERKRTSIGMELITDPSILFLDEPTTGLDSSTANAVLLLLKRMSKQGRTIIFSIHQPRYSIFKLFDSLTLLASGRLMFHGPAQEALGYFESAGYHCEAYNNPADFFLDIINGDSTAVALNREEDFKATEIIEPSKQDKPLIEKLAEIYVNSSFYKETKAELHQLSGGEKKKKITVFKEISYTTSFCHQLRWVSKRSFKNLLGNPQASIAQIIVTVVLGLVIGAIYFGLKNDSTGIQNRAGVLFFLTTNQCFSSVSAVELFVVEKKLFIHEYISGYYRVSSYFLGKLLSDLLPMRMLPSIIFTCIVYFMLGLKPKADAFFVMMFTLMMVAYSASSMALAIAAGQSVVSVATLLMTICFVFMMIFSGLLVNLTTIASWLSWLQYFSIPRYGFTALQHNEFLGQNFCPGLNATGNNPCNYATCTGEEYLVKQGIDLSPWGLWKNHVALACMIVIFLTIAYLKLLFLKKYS
As to the kind of experiment: Inhibition of BCRP in human MCF7/Topo cells assessed as mitoxantrone accumulation preincubated for 10 mins followed by mitoxantrone addition measured after 30 mins by fluorescence assay. Type of data set: cell-based. The method, boiled down: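 MCF-7/Topo breast cancer cells (BCRP-overexpressing) exposed to compounds at 0–100 µM, or fumitremorgin C 0.1–100 µM as reference inhibitor, for 30 min with mitoxantrone as fluorescent BCRP substrate. Mitoxantrone fluorescence taken as measure of inhibition; IC50 from dose–response curves; mean ± SD of three independent experiments.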

The target in data set [16] is ATP-dependent translocase ABCB1 (Homo sapiens, UniProt P08183). In words: Inhibition of P-gp in human KB-V1/Vbl cells assessed as calcein-AM accumulation preincubated for 15 mins followed by calcein-AM addition measured after 15 mins by fluorescence assay. It is filed as cell-based.
Data set [17] deals with P-gp (ABCB1) (Homo sapiens, UniProt P08183). In words: Potency index, ratio of verapamil IC50 to compound IC50 for P-gp in human KB-V1/Vbl cells. It is filed as cell-based. To be noted: read-out: Ratio IC50.
Data set [18] is filed under the species Sus scrofa. As to the kind of experiment: Inhibition of pig brain tubulin polymerization at 5 uM measured every 20 sec for 2 hrs by turbidimetric method.
The subject of data set [19] is 518A2. In words: Inhibition of tubulin polymerization in human 518A2 cells assessed as increase in detergent soluble tubulin heterodimers at 5 to 50 uM after 4 hrs by Western blot analysis. It is filed as cell-based. In outline:
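518A2 melanoma cells treated 4 h with a range of concentrations; detergent-insoluble (polymeric tubulin) lysate fraction separated by centrifugation, run on SDS–PAGE, immunoblotted for alpha-tubulin (55 kDa); densitometry from at least two independent experiments (mean ± SD).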
On the technique in general: Immunoblotting shows a protein as a band on a membrane.

The test system of data set [20] is 518A2. As to the kind of experiment: Induction of apoptosis in human 518A2 cells assessed as DNA fragmentation at 25 uM after 24 hrs by TUNEL based flow cytometry. Type of data set: functional, cell-based. In outline: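 518A2 melanoma cells treated 24 h; DNA fragmentation detected by TUNEL labelling and quantified by flow cytometry against untreated controls.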

For data set [21], the system named is 518A2. In words: Induction of apoptosis in human 518A2 cells assessed as DNA ladder formation at 50 uM after 24 hrs by ethidium bromide staining based agarose gel electrophoresis. Type of data set: functional, cell-based.
The test system of data set [22] is 518A2. As to the kind of experiment: Binding affinity to tubulin in human 518A2 cells assessed as effect on F-actin cytoskeleton by measuring increase in stress fibres at 10 uM after 24 hrs by phalloidin 488/DAPI staining based fluorescence microscopic analysis. It is filed as cell-based. The method, boiled down: (§8)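 518A2 melanoma cells treated 24 h at 10 µM or 5 µM; F-actin fluorescently stained and cytoskeletal organisation, including stress-fibre formation, compared with untreated controls by fluorescence microscopy.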

Data set [23] concerns 518A2. As to the kind of experiment: Binding affinity to tubulin in human 518A2 cells assessed as effect on F-actin cytoskeleton by measuring increase in stress fibres at 5 uM after 24 hrs by phalloidin 488/DAPI staining based fluorescence microscopic analysis. Type of data set: cell-based. In outline: as §8

Calls of active or inactive are those of the source. No cut-off for these calls is given here.

P-gp (ABCB1), sequence (P08183 whole entry): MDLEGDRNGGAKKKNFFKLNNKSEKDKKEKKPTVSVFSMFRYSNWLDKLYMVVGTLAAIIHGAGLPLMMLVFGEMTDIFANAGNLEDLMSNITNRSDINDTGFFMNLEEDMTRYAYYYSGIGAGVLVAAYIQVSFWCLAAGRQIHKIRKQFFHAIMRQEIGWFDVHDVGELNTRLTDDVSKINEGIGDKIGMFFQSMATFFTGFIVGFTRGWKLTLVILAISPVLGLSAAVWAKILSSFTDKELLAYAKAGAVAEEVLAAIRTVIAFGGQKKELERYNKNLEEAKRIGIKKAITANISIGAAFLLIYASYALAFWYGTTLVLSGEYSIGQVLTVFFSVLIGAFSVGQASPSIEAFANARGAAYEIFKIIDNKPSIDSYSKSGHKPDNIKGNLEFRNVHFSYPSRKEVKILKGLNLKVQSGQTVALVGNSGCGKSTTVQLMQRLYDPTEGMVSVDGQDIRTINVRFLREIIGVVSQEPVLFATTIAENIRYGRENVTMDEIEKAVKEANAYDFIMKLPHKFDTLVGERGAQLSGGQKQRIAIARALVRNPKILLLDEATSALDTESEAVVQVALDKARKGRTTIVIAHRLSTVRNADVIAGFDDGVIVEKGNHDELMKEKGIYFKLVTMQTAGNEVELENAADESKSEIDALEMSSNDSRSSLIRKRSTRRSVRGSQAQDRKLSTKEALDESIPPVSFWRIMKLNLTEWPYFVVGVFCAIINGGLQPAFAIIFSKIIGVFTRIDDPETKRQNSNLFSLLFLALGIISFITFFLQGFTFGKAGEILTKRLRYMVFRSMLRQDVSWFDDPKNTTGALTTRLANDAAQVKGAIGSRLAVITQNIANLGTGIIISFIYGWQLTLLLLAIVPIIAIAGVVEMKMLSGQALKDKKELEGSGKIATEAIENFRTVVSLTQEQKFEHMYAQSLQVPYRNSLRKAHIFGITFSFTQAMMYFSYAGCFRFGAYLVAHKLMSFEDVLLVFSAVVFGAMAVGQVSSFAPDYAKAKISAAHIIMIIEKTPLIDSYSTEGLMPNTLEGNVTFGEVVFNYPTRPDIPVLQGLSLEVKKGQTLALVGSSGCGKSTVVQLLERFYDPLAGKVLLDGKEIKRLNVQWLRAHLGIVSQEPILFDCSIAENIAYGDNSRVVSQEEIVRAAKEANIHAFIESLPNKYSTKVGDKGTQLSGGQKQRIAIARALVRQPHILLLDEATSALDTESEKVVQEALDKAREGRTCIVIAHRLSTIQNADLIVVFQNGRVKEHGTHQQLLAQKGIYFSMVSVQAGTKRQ
ATP-dependent translocase ABCB1, sequence (P08183 whole entry): as above

A word on the IC50: it is the concentration at which inhibition is half-maximal. Turning to `COc1cc(C2CC(c3ccc4ccccc4c3)=NN2C(C)=O)cc(I)c1OC` (configuration not stated), the IC50 was 2.3 µM in data set [1]; 1.6 µM in data set [3]; 3.8 µM in data set [5]; 2.5 µM in data set [7]; 1.1 µM in [9]; 1.9 µM in data set [11]. The concentration for half-maximal inhibition (IC50) in [15] is 7.1 µM; in data set [16] it was 16.3 µM. Moreover, the “growth inhibition (GI)” value in data set [2], in data set [4], in [6], in data set [8], in data set [10] and in [12] was “Dose-dependent effect” in each case. The outcome in data set [13] and in [14] was Active. The selectivity ratio in [17] lay within 4 to 5. In addition, the inhibition result in [18] and in data set [19] was “Active” each time.

Turning to `COc1cc(/C=C/C(=O)c2ccc3ccccc3c2)cc(Br)c1OC`, the half-inhibitory concentration (IC50) is 22.8 µM in data set [1]; 11.2 µM in data set [3]; 20.2 µM in data set [5]; 2.3 µM in data set [7]; 9.3 µM in data set [9]; 10.5 µM in data set [11]. Also, the figures for the IC50 in data set [15] and in data set [16] were 4.9 µM and over 500 µM, respectively. Further, the “growth inhibition (GI)” value in data set [2], in data set [4], in [6], in [8], in [10] and in data set [12] was “Dose-dependent effect” each time. For the same molecule, the result in data set [13] and in data set [14] was Active.

Take `COc1cc(/C=C/C(=O)c2ccc3ccccc3c2)cc(I)c1OC`: the IC50 is 13.3 µM in data set [1]; 14.4 µM in [3]; 18.1 µM in data set [5]; 1.3 µM in data set [7]; 10.4 µM in data set [9]; 16.5 µM in data set [11]. The values for the half-inhibitory concentration (IC50) in data set [15] and in data set [16] were 7.8 µM and over 500 µM, respectively. The “growth inhibition (GI)” value in data set [2], in data set [4], in data set [6], in data set [8], in [10] and in [12] was “Dose-dependent effect” in each case. Also, the outcome in data set [13] and in data set [14] was Active. Moreover, the inhibition result in [18] and in data set [19] was “Active” each time.

Regarding `COc1cc(/C=C/C(=O)c2ccc3ccccc3c2)cc(Cl)c1OC`, the 50% inhibitory concentration (IC50) in [1] came out at 23.9 µM; in data set [3] it was 12.9 µM; in data set [5] it was 16.4 µM; in data set [7], 1.5 µM; in [9], 10.3 µM; in data set [11], 13.1 µM. Besides, the concentration for half-maximal inhibition (IC50) in data set [15] was 8.7 µM; in data set [16], over 500 µM. Besides, the “growth inhibition (GI)” value in data set [2], in data set [4], in [6], in data set [8], in data set [10] and in [12] was “Dose-dependent effect” throughout. Moreover, the outcome in [13], in data set [14], in data set [20], in [21] and in data set [22] was Active. The inhibition entry in [18] and in [19] was “Active” throughout.

With `COc1cc(C2CC(c3ccc4ccccc4c3)=NN2C(C)=O)cc(Br)c1OC` (configuration not stated), the concentration for half-maximal inhibition (IC50) in data set [1] turned out to be 2.5 µM; in data set [3] it was 2.7 µM; in [5], 3.8 µM; in [7] it was 2.6 µM; in data set [9] it was 1.5 µM; in [11] it was 2.2 µM. For the same molecule, the half-inhibitory concentration (IC50) is 8.9 µM in data set [15] and 12.6 µM in data set [16]. In addition, the “growth inhibition (GI)” value in data set [2], in [4], in data set [6], in data set [8], in [10] and in [12] was “Dose-dependent effect” throughout. Further, the outcome in [13] and in [14] was Active. For the same molecule, the selectivity ratio in [17] fell in the range of 4 to 5.

Consider `COc1ccc2c3c([nH]c2c1)[C@H](C=C(C)C)N1C(=O)[C@@H]2CCCN2C(=O)[C@@H]1C3` [FUMITREMORGIN], for which the 50% inhibitory concentration (IC50) in [15] was 0.96 µM.

Consider `COc1cc(C2CC(c3ccc4ccccc4c3)=NN2C(C)=O)cc(Cl)c1OC` (configuration not stated), for which the concentration for half-maximal inhibition (IC50) in [1] worked out at 3.5 µM; in [3], 3.8 µM; in data set [5] it was 4.6 µM; in data set [7] it was 2.1 µM; in data set [9], 3.1 µM; in [11], 4.7 µM. Moreover, the half-maximal inhibitory concentration (IC50) was 7.4 µM in [15] and 12.1 µM in [16]. Further, the “growth inhibition (GI)” value in [2], in data set [4], in data set [6], in data set [8], in data set [10] and in data set [12] was “Dose-dependent effect” each time. In addition, the result in data set [13], in data set [14] and in data set [23] was Active. In addition, in data set [17], the selectivity ratio lay within 4 to 5. The inhibition entry in data set [18] and in [19] was “Active” each time.

`COc1cc(/C=C/C(=O)c2ccc3ccccc3c2)cc(OC)c1OC`: the IC50 came out at 28.1 µM in [1]; 13.7 µM in data set [3]; 22.9 µM in data set [5]; 5.6 µM in data set [7]; 13.3 µM in data set [9]; 13.9 µM in data set [11]. Moreover, the half-inhibitory concentration (IC50) in [15] is 2.4 µM; in data set [16], 13 µM. The “growth inhibition (GI)” value in data set [2], in data set [4], in [6], in [8], in data set [10] and in data set [12] was “Dose-dependent effect” each time. For the same molecule, the result in data set [13], in data set [14], in [20], in data set [21] and in data set [22] was Active. Further, in [17], the selectivity ratio fell in the range of 4 to 5.
